The text below walks through data of ChEMBL document CHEMBL4339207, “Kinase inhibitions in pyrido[4,3-h] and [3,4-g]quinazolines: Synthesis, SAR and molecular modeling studies” (Bioorg Med Chem, 2019).

Experiment [1] concerns the target Dual specificity protein kinase CLK1 (Mus musculus) (UniProt P22518). The experiment is described as follows: Inhibition of recombinant mouse CLK1 expressed in bacteria assessed as residual activity at 10 uM using GRSRSRSRSRSR as substrate in presence of [gamma33P]ATP relative to control.
Experiment [2] addresses Dual specificity tyrosine-phosphorylation-regulated kinase 1A (Rattus norvegicus) (UniProt Q63470). As to the kind of experiment: Inhibition of rat DYRK1A kinase domain (1 to 499 residues) expressed in bacteria assessed as residual activity at 1 uM using KKISGRLSPIMTEQ as substrate in presence of [gamma33P]ATP relative to control.
Experiment [3] has as its target T1, Cyclin-dependent kinase 5/CDK5 activator 1 (Homo sapiens) (UniProt Q00535+Q15078). As to the kind of experiment: Inhibition of recombinant human CDK5/p25 expressed in bacteria assessed as residual activity at 10 uM using histone H1 as substrate in presence of [gamma33P]ATP relative to control. In outline:
(§1)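 Recombinant human CDK5/p25 expressed in bacteria was used with histone H1 as substrate in a ³³P radioassay. Residual activity (%) was measured at 10 µM and 1 µM compound, in triplicate.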

The species named for experiment [4] is Sus scrofa. As to the kind of experiment: Inhibition of porcine brain CK1delta/epsilon assessed as residual activity at 10 uM using RRKHAAIGSpAYSITA as substrate in presence of [gamma33P]ATP relative to control.
Experiment [5] has as its target T2, Glycogen synthase kinase-3 (Sus scrofa) (UniProt B2LUN4+I6LNT8). As to the kind of experiment: Inhibition of porcine brain GSK3alpha/beta assessed as residual activity at 1 uM using YRRAAVPPSPSLSRHSSPHQSpEDEEE as substrate in presence of [gamma33P]ATP relative to control. In outline: (§2)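 Radiometric kinase assay (method A, ³³P). GSK-3α/β affinity-purified from porcine brain (Sus scrofa domesticus). Inhibitors tested at 10 µM and 1 µM. Result reported as % residual kinase activity. Assays run in triplicate.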

Experiment [6] is filed under the species Sus scrofa. As to the kind of experiment: Inhibition of porcine brain CK1delta/epsilon assessed as residual activity at 1 uM using RRKHAAIGSpAYSITA as substrate in presence of [gamma33P]ATP relative to control.
Experiment [7] addresses Dual specificity tyrosine-phosphorylation-regulated kinase 1A (Rattus norvegicus) (UniProt Q63470). The experiment is described as follows: Inhibition of rat DYRK1A kinase domain (1 to 499 residues) expressed in bacteria assessed as residual activity at 10 uM using KKISGRLSPIMTEQ as substrate in presence of [gamma33P]ATP relative to control.
Experiment [8] addresses Dual specificity protein kinase CLK1 (Mus musculus) (UniProt P22518). As to the kind of experiment: Inhibition of recombinant mouse CLK1 expressed in bacteria assessed as residual activity at 1 uM using GRSRSRSRSRSR as substrate in presence of [gamma33P]ATP relative to control.
Experiment [9] addresses T2, Glycogen synthase kinase-3 (Sus scrofa). The experiment is described as follows: Inhibition of porcine brain GSK3alpha/beta assessed as residual activity at 10 uM using YRRAAVPPSPSLSRHSSPHQSpEDEEE as substrate in presence of [gamma33P]ATP relative to control. In outline:
as §2

The target of experiment [10] is T1, Cyclin-dependent kinase 5/CDK5 activator 1 (Homo sapiens). The experiment is described as follows: Inhibition of recombinant human CDK5/p25 expressed in bacteria assessed as residual activity at 1 uM using histone H1 as substrate in presence of [gamma33P]ATP relative to control. In outline:
as §1

For experiment [11], the target named is Dual specificity protein kinase CLK1 (Mus musculus, UniProt P22518). The experiment is described as follows: Inhibition of recombinant mouse CLK1 expressed in bacteria using GRSRSRSRSRSR as substrate in presence of [gamma33P]ATP.
Dual specificity protein kinase CLK1 (Mus musculus, UniProt P22518), sequence (P22518 whole entry): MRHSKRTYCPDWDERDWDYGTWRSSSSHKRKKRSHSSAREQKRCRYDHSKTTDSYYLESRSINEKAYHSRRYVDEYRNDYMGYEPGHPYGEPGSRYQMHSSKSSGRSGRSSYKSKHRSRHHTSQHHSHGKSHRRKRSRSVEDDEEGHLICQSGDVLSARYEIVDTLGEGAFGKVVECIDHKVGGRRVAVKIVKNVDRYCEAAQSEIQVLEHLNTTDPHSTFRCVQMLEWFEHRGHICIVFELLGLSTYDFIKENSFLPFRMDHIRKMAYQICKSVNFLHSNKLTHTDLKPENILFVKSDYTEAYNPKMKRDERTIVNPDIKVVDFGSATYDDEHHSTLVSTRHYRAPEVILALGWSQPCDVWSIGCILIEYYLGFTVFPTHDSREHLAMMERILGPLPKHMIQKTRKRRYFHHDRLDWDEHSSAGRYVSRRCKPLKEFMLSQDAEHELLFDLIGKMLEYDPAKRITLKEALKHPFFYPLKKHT
In experiment [12] the target is T3, Dual specificity protein kinase CLK1 (Homo sapiens, UniProt P49759). The experiment is described as follows: Inhibition of recombinant human N-terminal GST-tagged CLK1 (129 to end residues) expressed in baculovirus infected Sf9 insect cells assessed as residual activity at 1 uM using MBP as substrate measured after 60 mins by ADP-Glo luminescence assay relative to control. Background: In ADP-Glo the light output rises with the ADP produced.
Target sequence in this assay (P49759 whole entry, looked up): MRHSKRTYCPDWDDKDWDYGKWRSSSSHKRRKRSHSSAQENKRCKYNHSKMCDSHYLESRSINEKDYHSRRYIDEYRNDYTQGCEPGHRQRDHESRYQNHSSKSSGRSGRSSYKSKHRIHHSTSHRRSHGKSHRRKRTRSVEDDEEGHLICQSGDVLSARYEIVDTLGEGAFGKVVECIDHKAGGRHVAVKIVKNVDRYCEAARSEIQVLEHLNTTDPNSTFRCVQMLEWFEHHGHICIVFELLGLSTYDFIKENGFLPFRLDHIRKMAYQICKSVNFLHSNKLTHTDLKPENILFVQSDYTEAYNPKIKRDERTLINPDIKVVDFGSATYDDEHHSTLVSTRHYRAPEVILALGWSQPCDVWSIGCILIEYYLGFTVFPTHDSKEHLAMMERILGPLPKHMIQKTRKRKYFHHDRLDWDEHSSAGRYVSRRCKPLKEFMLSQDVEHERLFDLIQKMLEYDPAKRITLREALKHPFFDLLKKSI

Experiment [13] deals with Dual specificity tyrosine-phosphorylation-regulated kinase 1A (Rattus norvegicus, UniProt Q63470). As to the kind of experiment: Inhibition of recombinant full-length rat N-terminal GST-tagged DYRK1A was expressed in Escherichia coli using DYRKtide as substrate measured after 60 mins by ADP-Glo luminescence assay.
For experiment [14], the target named is T3, Dual specificity protein kinase CLK1. The experiment is described as follows: Inhibition of recombinant human N-terminal GST-tagged CLK1 (129 to end residues) expressed in baculovirus infected Sf9 insect cells sing MBP as substrate measured after 60 mins by ADP-Glo luminescence assay.
Target sequence in this assay (P49759 whole entry): as the sequence (P49759 whole entry, looked up) above
In experiment [15] the target is T4, Glycogen synthase kinase-3 (Homo sapiens) (UniProt P49840+P49841). The experiment is described as follows: Inhibition of GSK3 (unknown origin) assessed as residual activity at 1 uM relative to control.
T4 sequence (P49840 whole entry, looked up): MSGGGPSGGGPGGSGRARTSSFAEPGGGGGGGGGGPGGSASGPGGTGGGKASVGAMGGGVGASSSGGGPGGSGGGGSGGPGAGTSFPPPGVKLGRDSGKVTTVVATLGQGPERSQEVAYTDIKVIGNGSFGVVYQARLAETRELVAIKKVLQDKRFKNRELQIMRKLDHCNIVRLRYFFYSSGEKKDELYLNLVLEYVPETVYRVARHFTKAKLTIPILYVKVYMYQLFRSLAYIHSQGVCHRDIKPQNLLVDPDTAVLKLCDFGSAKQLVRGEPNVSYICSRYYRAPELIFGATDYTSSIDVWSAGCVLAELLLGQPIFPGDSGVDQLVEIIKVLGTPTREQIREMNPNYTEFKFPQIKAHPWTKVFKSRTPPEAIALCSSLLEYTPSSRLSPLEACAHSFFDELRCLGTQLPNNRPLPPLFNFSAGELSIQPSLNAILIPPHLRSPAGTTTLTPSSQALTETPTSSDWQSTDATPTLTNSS
T4 sequence (P49841 whole entry, looked up): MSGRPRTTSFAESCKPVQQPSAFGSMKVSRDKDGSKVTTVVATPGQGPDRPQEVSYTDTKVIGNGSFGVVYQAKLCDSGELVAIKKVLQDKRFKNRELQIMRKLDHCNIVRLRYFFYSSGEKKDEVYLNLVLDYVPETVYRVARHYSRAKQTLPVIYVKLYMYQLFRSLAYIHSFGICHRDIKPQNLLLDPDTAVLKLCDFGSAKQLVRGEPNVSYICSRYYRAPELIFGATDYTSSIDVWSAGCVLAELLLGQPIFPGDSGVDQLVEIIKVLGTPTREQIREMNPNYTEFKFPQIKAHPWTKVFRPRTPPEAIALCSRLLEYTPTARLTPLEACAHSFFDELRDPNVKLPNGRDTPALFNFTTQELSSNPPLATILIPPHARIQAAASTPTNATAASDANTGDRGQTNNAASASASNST
The target of experiment [16] is Dual specificity tyrosine-phosphorylation-regulated kinase 1A (Rattus norvegicus) (UniProt Q63470). The experiment is described as follows: Inhibition of recombinant full-length rat N-terminal GST-tagged DYRK1A was expressed in Escherichia coli assessed as residual activity at 10 uM using DYRKtide as substrate measured after 60 mins by ADP-Glo luminescence assay relative to control.

In experiment [17] the target is T4, Glycogen synthase kinase-3 (Homo sapiens). As to the kind of experiment: Inhibition of GSK3 (unknown origin) assessed as residual activity at 10 uM relative to control.
The target in experiment [18] is T3, Dual specificity protein kinase CLK1. As to the kind of experiment: Inhibition of recombinant human N-terminal GST-tagged CLK1 (129 to end residues) expressed in baculovirus infected Sf9 insect cells assessed as residual activity at 10 uM using MBP as substrate measured after 60 mins by ADP-Glo luminescence assay relative to control.
Target sequence in this assay (P49759 whole entry, looked up): as the sequence (P49759 whole entry, looked up) above
Experiment [19] concerns the target T5, Casein kinase I (Homo sapiens) (UniProt Q9HCP0+P78368+P48730+P49674+P48729). The experiment is described as follows: Inhibition of CK1 (unknown origin) assessed as residual activity at 10 uM relative to control.
The target in experiment [20] is T1, Cyclin-dependent kinase 5/CDK5 activator 1 (Homo sapiens). As to the kind of experiment: Inhibition of recombinant human full-length N-terminal GST-tagged CDK5/p25 expressed in baculovirus infected Sf9 insect cells assessed as residual activity at 1 uM using histone H1 as substrate measured after 10 mins relative to control.
Experiment [21] concerns the target Dual specificity tyrosine-phosphorylation-regulated kinase 1A (Rattus norvegicus) (UniProt Q63470). The experiment is described as follows: Inhibition of recombinant full-length rat N-terminal GST-tagged DYRK1A was expressed in Escherichia coli assessed as residual activity at 1 uM using DYRKtide as substrate measured after 60 mins by ADP-Glo luminescence assay relative to control.

The target of experiment [22] is T1, Cyclin-dependent kinase 5/CDK5 activator 1 (Homo sapiens). As to the kind of experiment: Inhibition of recombinant human full-length N-terminal GST-tagged CDK5/p25 expressed in baculovirus infected Sf9 insect cells assessed as residual activity at 10 uM using histone H1 as substrate measured after 10 mins relative to control.
In experiment [23] the target is T5, Casein kinase I (Homo sapiens). The experiment is described as follows: Inhibition of CK1 (unknown origin) assessed as residual activity at 1 uM relative to control.

pIC50: −log10 of the molar value.

T1 sequence (Q00535 whole entry): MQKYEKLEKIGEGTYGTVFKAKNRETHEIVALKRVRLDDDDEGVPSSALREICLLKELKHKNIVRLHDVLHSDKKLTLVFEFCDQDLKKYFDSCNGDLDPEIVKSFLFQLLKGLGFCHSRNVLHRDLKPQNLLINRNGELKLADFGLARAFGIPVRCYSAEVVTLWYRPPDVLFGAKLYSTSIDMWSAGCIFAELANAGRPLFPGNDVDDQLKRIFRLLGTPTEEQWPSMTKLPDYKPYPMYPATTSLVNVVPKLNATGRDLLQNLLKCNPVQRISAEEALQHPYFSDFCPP
T1 sequence (Q15078 99-307 partner limits assumed): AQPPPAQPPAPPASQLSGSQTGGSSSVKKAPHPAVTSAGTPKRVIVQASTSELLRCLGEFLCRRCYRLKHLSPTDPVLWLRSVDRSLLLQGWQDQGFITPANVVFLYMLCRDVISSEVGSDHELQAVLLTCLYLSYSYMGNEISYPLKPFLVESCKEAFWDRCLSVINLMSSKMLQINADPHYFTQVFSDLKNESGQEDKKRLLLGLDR
Dual specificity protein kinase CLK1 (Mus musculus), sequence (P22518 whole entry, looked up, the tested form may be a part): as the sequence (P22518 whole entry) above

For the compound `CC(C)N(CNc1ncc2cc3cnccc3c([N+](=O)[O-])c2n1)C(C)C`, the Activity in experiment [1] was 5%; in [2], 69%; in experiment [3], 61%; in the experiment filed under Sus scrofa [4], 38%; in [5], 53%; in the experiment listed under Sus scrofa [6] it was 74%. In addition, the Activity was found to be 46% in [7], 44% in [8], 1% in [9] and 99% in experiment [10].

On to `CC(C)N(/C=N/c1ncc2cc3cnccc3c([N+](=O)[O-])c2n1)C(C)C`, for which the Activity stood at 1% in [1]; 95% in experiment [2]; 45% in [3]; 60% in the experiment listed under Sus scrofa [4]; 73% in experiment [5]; 96% in the experiment listed under Sus scrofa [6]. Also, the Activity in [7] came out at 46%; in [8], 53%; in [9], 15%; in experiment [10], 100%.

Turning to `Nc1ncc2cc3cnccc3c([N+](=O)[O-])c2n1`, the Activity came to 2% in [1]; 36% in experiment [2]; 56% in experiment [3]; 9% in the experiment filed under Sus scrofa [4]; 74% in experiment [5]; 41% in the experiment filed under Sus scrofa [6]. For the same compound, the Activity was found to be 5% in experiment [7], 6% in [8], 25% in experiment [9] and 88% in [10].

As a reminder, the pIC50 is the negative decadic logarithm of the IC50, by convention in mol/L. Take `CN(C)CNc1ncc2cc3cnccc3c([N+](=O)[O-])c2n1`: the Activity in [1] came to 6%; in experiment [2], 39%; in experiment [3], 41%; in the experiment filed under Sus scrofa [4], 38%; in [5] it was 73%; in the experiment listed under Sus scrofa [6], 100%. Besides, the Activity was 4% in experiment [7], 13% in experiment [8], 15% in experiment [9] and 99% in experiment [10]. Moreover, the pIC50 in experiment [11] is 7.06.

On to `CN(C)/C=N/c1ncc2cc3cnccc3c([N+](=O)[O-])c2n1`, for which the Activity in experiment [1] is 3%; in experiment [2], 100%; in experiment [3] it was 59%; in the experiment listed under Sus scrofa [4], 53%; in experiment [5], 86%; in the experiment listed under Sus scrofa [6] it was 100%. In addition, the Activity in experiment [7] worked out at 31%; in [8] it was 33%; in experiment [9], 30%; in [10] it was 94%.

Turning to `Nc1ncc2ccc3ccncc3c2n1`, the Activity in experiment [12] worked out at 48%; in [15], 98%; in [16] it was 25%; in experiment [17] it was 75%; in [18] it was 9%; in experiment [19], 22%. Moreover, the Activity amounted to 100% in experiment [20], 71% in experiment [21], 63% in experiment [22] and 64% in experiment [23]. Further, the pIC50 in experiment [13] was 5.66; in [14] it was 5.83.
